Experimental data reported in ChEMBL document CHEMBL1127855, “Antitumor agents. 144. New gamma-lactone ring-modified arylamino etoposide analogs as inhibitors of human DNA topoisomerase II” (1994).

How the values were obtained:
KB = experiment: Cytotoxicity against KB-ATCC cell lines after a 3-day incubation; type: functional; conditions: Homo sapiens, 72 h, read-out: ID50 (the source's name)
Outline: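 KB-ATCC cells were incubated with compound for 3 days. The read-out was cell number, and ID50 was taken as the concentration giving a 50% reduction.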

[1] = molecular target: DNA topoisomerase II (Homo sapiens) (UniProt P11388+Q02880); experiment: Inhibition of human DNA topoisomerase II activity; type: protein assay
Outline: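 Each compound was tested in triplicate at 5, 10, 25, 50 and 100 µM. ID50 was set from the degree of inhibition seen at these concentrations.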

Nucleic Acid = experiment: Percent of cellular protein-DNA complex formation at concentration of 20 uM; type: functional; conditions: Homo sapiens

| Compound | ID50 [1] | IC50 (KB) | Complex formation (Nucleic Acid) |
| --- | --- | --- | --- |
| COc1cc([C@@H]2c3cc4c(cc3[C@@H](Nc3ccccc3)[C@H]3COC[C@H]23)OCO4)cc(OC)c1O | 50 µM | 2.6 µM | 139% |
| COc1cc([C@@H]2c3cc4c(cc3[C@@H](O[C@@H]3O[C@@H]5CO[C@@H](C)O[C@H]5[C@H](O)[C@H]3O)[C@H]3COC(=O)[C@H]23)OCO4)cc(OC)c1O [ETOPOSIDE] | – | 0.2 µM | 100% |
| COc1cc([C@@H]2c3cc4c(cc3[C@@H](Nc3ccccc3)[C@H]3CO[C@@H](OC)[C@H]23)OCO4)cc(OC)c1O | 100 µM | 5.5 µM | 96% |
| COc1cc([C@@H]2c3cc4c(cc3[C@@H](Nc3ccc(F)cc3)[C@H]3COC(=O)[C@H]23)OCO4)cc(OC)c1O | – | 0.24 µM | 213% |

Second part, led by results:

| ID50 [1] | Compound | IC50 (KB) | Complex formation (Nucleic Acid) |
| --- | --- | --- | --- |
| 50 µM | COc1cc([C@@H]2c3cc4c(cc3[C@@H](Nc3ccc(F)cc3)[C@H]3CO[C@@H](O)[C@H]23)OCO4)cc(OC)c1O | 2.2 µM | 87% |
| > 100 µM | COc1cc([C@@H]2c3cc4c(cc3[C@@H](Nc3ccc(F)cc3)[C@H]3CO[C@@H](OC)[C@H]23)OCO4)cc(OC)c1O | 5.5 µM | 66% |
| 50 µM | COc1cc([C@@H]2c3cc4c(cc3[C@@H](Nc3ccc(F)cc3)[C@H]3COC[C@H]23)OCO4)cc(OC)c1O | 4.1 µM | 125% |
